Measured values taken from the RNAGym collection of RNA variant scans (doi:10.1126/science.aae0568).
This sample holds only a part of the variants without activity.

B1: tRNA (parent)
chain: GUUCCGUUGGCGUAAUGGUAACGCGUCUCCCUCCUAAGGAGAAGACUGCGGGUUCGAGUCCCGUACGGAACG

Variants of: B1
Assay: yeast fitness relative to wild type (ratio to wild type); higher = fitter; tRNA-Arg(CCU), competitive growth, 37 C, YPD
How it was run: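 Genotype frequency changes were the basis for Darwinian fitness relative to wild type. The frequencies came from 100-nucleotide paired-end sequencing of gene amplicons from the start population and each end population of pooled yeast strains with tRNA-Arg(CCU) gene variants at the native locus. Competition ran in YPD at 37°C for 24 hours in six replicates, genotypes needed ≥ 100 starting reads, and estimates < 0.5 were set to 0.5.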

Variant	yeast fitness
C5G C34A A37U G44A G51A C55A	0.654
C5G C34A A37U G44A G51A C55A A57U	≤ 0.5
C5G C34G	0.62
C5G C34G C62A G63A	≤ 0.5
C5G C34G C62G	0.59
C5G C34G C66U	≤ 0.5
C5G C34G G38C G68C	≤ 0.5
C5G C34G U47A C62A G63A	≤ 0.5
C5G C34U	0.599
C5G C34U A70U	≤ 0.5
C5G C34U C46A C62U	≤ 0.5
C5G C34U C55G A70G	≤ 0.5
C5G C34U G44C U47G	≤ 0.5
C5G C34U U35C	0.545
C5G C46A	0.917
C5G C46G A65C	0.668
C5G C46G A69U	0.712
C5G C46G C49U	0.646
C5G C46U	0.88
C5G C46U C49U	0.944
C5G C46U C66A	0.524
C5G C46U G51A U54G	0.571
C5G C46U G68C	0.596
C5G C49G G50A A57C	≤ 0.5

Variant	yeast fitness
C5G C49G G63A	0.57
C5G C49U	0.815
C5G C49U C61G	0.534
C5G C49U G58C	0.622
C5G C49U G63C	≤ 0.5
C5G C49U U59G	0.579
C5G C55G A70U	≤ 0.5
C5G C55G U59C C60U G67U	≤ 0.5
C5G C55U A65C A70U	≤ 0.5
C5G C55U C61A	0.605
C5G C55U C61A A65U	0.669
C5G C55U G67A	0.598
C5G C55U G68C	0.506
C5G C60A	0.663
C5G C60A A69C	0.532
C5G C60G	0.581
C5G C60G A70C	0.509
C5G C60U C62G	0.634
C5G C61A	0.651
C5G C61A G67A	0.529
C5G C61G	0.63
C5G C61G A65U	≤ 0.5
C5G C61G A69C	0.574
C5G C61U	0.736

Variant	yeast fitness
C5G C61U A65U	0.557
C5G C61U A70G	0.707
C5G C62G	0.791
C5G C62U A69C	0.708
C5G C62U C66G	0.641
C5G C66G G68C	≤ 0.5
C5G C66U	0.74
C5G G6A C29U C33G G38A G67U	≤ 0.5
C5G G6A G23A	≤ 0.5
C5G G6A G25A	0.675
C5G G6A G48A	≤ 0.5
C5G G6A U53G A57C	≤ 0.5
C5G G6C A37G G51C A57G	≤ 0.5
C5G G6C C24U C46A	0.559
C5G G6C C30G C33U A45U	≤ 0.5
C5G G6C C33A A40U A70C	≤ 0.5
C5G G6C C46A	≤ 0.5
C5G G6C G67A	≤ 0.5
C5G G6C U26G C61U	0.59
C5G G6C U54C G56C G58A	≤ 0.5
C5G G6C U64C	0.586
C5G G9A A20G	0.553
C5G G9A A43G G48C A69C	≤ 0.5
C5G G9A A65C	0.596

Variant	yeast fitness
C5G G9A C11U A21U C22U A57C C60G	0.535
C5G G9A C27G C61U	≤ 0.5
C5G G9A C31G	0.767
C5G G9C	0.696
C5G G9C A14C	≤ 0.5
C5G G9C A20G A21C U59C	≤ 0.5
C5G G9C A20U A21G C24G C27G A43G	≤ 0.5
C5G G9C A21G	0.531
C5G G9C A42G C49U U54C	0.533
C5G G9C A42G U54C	0.641
C5G G9C A42G U54C U59C	≤ 0.5
C5G G9C A57U	≤ 0.5
C5G G9C C30G	≤ 0.5
C5G G9C C30G C66U	≤ 0.5
C5G G9C C33G A45G C55G G56C	≤ 0.5
C5G G9C G18A G25C A37C A43G	≤ 0.5
C5G G9C G56C	≤ 0.5
C5G G9C U28C C55U	≤ 0.5
C5G G9U A21C U54A A57G	≤ 0.5
C5G G10A A20U C24U C34U A43U A69C	0.667
C5G G10A A20U U26C U35C C49A G56A U64A	≤ 0.5
C5G G10A A40G A70G	≤ 0.5
C5G G10A C11G U16G	≤ 0.5
C5G G10A C11G U16G C33G A65G	≤ 0.5

Variant	yeast fitness
C5G G10A C11G U16G C33G C61A	≤ 0.5
C5G G10A C11G U16G C33G G58A A65G	≤ 0.5
C5G G10A C11G U16G C33G U47A C60A	≤ 0.5
C5G G10A C11G U16G C33G U59C	≤ 0.5
C5G G10A C29G	≤ 0.5
C5G G10A G52A	0.741
C5G G10A G52A A70G	0.564
C5G G10C	0.651
C5G G10C A15C C34U C55A	≤ 0.5
C5G G10C A37U G38A	≤ 0.5
C5G G10C A43U C62A	≤ 0.5
C5G G10C C22A U32C	≤ 0.5
C5G G10C C29A U32A C46G A57C	≤ 0.5
C5G G10C C30U G39C C55G	≤ 0.5
C5G G10C C31U A70G	≤ 0.5
C5G G10C G52A	≤ 0.5
C5G G10C G52A A69U	≤ 0.5
C5G G10C G67A	≤ 0.5
C5G G10C G68U	≤ 0.5
C5G G10C U13G A37C	0.508
C5G G10C U13G C31G U59A	≤ 0.5
C5G G10C U19G A45C G51A	≤ 0.5
C5G G10C U47A A70G	≤ 0.5
C5G G12A A14G C30G A45G G52A	≤ 0.5

Variant	yeast fitness
C5G G12A A36U A42U U59C	≤ 0.5
C5G G12A A36U A42U U59C A65C	≤ 0.5
C5G G12A C46U	0.572
C5G G12A C46U G48A G52C	≤ 0.5
C5G G12A C46U G52C	0.61
C5G G12A G25A	0.783
C5G G12A U47C C62A	≤ 0.5
C5G G12C	0.816
C5G G12C A20U C24G C33A C46A C55A	≤ 0.5
C5G G12C G18A C24U C29U A36G	0.608
C5G G12C G18A C24U C29U A36G A45C A69C	≤ 0.5
C5G G12U A45U A57U	≤ 0.5
C5G G17A A20C C49G G51A	≤ 0.5
C5G G17A A37C A65C	0.588
C5G G17A A40C	0.651
C5G G17A C22U C46U C66U A70C	0.62
C5G G17A C34A G39C A40C G56C C61G C62G G68C	≤ 0.5
C5G G17A G18A A57C	0.554
C5G G17A G38A A40G A69U	≤ 0.5
C5G G17C A20C A21U C27U C33G	≤ 0.5
C5G G17C A20C A21U C27U C33G G67A	0.595
C5G G17C A42U G52A G67U	≤ 0.5
C5G G17C A43U	0.516
C5G G17C A70U	≤ 0.5

Variant	yeast fitness
C5G G17C C46U G68A	≤ 0.5
C5G G17C C49U C61A	≤ 0.5
C5G G17C C60U	0.686
C5G G17C C62U A65C	0.52
C5G G17C G23C C33G A43C	≤ 0.5
C5G G17C G25A A40C G68A	≤ 0.5
C5G G17C G25A G51A	≤ 0.5
C5G G17C G38C G52A	≤ 0.5
C5G G17C U47A C55A	0.516
C5G G17C U47A C55A G68A	0.562
C5G G18A	0.713
C5G G18A A20U C55G	≤ 0.5
C5G G18A A42C A45C	≤ 0.5
C5G G18A A57G A65C	≤ 0.5
C5G G18A C27G C30U C31G	≤ 0.5
C5G G18A C55A C61U	≤ 0.5
C5G G18A G25A C61A	≤ 0.5
C5G G18A G48C G67A	≤ 0.5
C5G G18C	0.733
C5G G18C C31A	≤ 0.5
C5G G18C C31A G38U	≤ 0.5
C5G G18C C60G	≤ 0.5
C5G G18C C61U A65C	≤ 0.5
